According to PMC6926016 (Proceedings of the National Academy of Sciences of the …, 2019):

Tests used:
Type in all cases: cell-based
Conditions in all cases: Ca2+ assay
chicken TRPA1 = assay: Calcium influx assay, chicken TRPA1
In short: (§1)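 TRPA1 orthologue cDNAs in pcDNA3.1 Hygro, transiently transfected, each construct tested in at least 2 independent transfections. Fluorescence Ca2+ influx (RFU) read in Hanks balanced salt solution with 1.26 mM Ca2+ and 1.0 mM Mg2+.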

human TRPA1 = human TRPA1 (Homo sapiens, UniProt O75762); assay: Calcium influx assay in HEK-293F cells transiently expressing human TRPA1
rat TRPA1 = rat TRPA1 (Rattus norvegicus, UniProt Q6RI86); assay: Calcium influx assay, rat TRPA1
In short: as §1

guinea pig TRPA1 = guinea pig TRPA1 (Cavia porcellus, UniProt H0VJD1); assay: Calcium influx assay, guinea pig TRPA1
In short: as §1

dog TRPA1 = dog TRPA1 (Canis lupus familiaris, UniProt A0A8I3Q1Q7); assay: Calcium influx assay, dog TRPA1
In short: as §1

Chain of human TRPA1 (O75762 whole entry): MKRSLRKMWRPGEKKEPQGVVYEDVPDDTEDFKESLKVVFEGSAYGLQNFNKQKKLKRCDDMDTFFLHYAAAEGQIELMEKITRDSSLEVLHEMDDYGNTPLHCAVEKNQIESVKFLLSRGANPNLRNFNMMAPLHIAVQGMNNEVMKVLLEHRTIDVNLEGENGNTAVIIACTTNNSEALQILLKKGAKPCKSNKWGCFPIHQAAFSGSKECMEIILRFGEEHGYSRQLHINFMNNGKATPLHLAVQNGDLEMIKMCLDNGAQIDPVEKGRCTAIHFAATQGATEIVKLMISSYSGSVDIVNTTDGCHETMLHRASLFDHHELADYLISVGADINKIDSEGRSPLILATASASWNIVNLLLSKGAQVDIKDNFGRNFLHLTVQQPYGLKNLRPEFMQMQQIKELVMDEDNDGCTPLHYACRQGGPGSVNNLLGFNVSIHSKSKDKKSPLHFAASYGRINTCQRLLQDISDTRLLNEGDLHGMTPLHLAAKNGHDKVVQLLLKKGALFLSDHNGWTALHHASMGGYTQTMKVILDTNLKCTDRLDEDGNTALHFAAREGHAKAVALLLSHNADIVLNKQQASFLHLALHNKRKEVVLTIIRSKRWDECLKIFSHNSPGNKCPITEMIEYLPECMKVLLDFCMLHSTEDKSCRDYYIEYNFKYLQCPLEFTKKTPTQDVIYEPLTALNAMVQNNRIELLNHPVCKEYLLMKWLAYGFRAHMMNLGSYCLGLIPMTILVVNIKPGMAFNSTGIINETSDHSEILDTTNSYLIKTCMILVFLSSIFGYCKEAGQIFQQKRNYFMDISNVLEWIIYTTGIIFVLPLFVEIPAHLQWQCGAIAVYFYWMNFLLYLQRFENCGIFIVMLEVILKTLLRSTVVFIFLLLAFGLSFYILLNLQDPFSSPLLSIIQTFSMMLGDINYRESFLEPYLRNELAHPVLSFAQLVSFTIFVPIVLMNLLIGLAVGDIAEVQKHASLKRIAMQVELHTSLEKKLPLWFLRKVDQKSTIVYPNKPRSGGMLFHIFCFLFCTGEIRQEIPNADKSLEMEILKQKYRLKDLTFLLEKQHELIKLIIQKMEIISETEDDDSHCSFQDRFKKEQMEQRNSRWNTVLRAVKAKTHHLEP
Chain of dog TRPA1 (A0A8I3Q1Q7 1-1118): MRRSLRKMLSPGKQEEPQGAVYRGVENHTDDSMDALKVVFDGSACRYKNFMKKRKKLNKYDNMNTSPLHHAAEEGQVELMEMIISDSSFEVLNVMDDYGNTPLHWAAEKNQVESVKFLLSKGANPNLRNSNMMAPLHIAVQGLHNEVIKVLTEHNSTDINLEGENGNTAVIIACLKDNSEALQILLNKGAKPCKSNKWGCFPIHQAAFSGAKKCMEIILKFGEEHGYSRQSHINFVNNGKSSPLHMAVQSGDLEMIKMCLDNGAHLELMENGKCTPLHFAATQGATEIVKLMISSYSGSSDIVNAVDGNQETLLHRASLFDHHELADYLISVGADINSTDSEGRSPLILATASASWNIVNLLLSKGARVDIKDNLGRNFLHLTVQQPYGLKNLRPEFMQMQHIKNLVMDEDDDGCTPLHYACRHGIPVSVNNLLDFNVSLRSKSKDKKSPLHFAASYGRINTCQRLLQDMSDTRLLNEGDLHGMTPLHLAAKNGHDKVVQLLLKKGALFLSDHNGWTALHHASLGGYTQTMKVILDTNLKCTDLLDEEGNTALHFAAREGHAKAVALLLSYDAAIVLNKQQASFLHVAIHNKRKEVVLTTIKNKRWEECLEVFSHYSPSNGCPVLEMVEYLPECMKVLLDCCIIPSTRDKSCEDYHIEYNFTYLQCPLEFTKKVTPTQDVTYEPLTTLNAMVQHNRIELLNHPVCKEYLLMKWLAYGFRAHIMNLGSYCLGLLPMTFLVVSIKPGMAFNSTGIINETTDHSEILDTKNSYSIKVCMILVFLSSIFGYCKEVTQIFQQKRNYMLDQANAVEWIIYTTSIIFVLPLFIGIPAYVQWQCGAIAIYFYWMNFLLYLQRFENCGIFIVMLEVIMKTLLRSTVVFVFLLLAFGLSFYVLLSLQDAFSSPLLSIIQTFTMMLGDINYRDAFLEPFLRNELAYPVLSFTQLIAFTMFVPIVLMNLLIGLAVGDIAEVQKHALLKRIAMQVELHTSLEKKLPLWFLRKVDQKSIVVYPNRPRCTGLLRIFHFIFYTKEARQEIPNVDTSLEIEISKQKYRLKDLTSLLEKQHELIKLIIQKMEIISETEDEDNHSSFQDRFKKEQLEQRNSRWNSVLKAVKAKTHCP
Chain of guinea pig TRPA1 (H0VJD1 1-991): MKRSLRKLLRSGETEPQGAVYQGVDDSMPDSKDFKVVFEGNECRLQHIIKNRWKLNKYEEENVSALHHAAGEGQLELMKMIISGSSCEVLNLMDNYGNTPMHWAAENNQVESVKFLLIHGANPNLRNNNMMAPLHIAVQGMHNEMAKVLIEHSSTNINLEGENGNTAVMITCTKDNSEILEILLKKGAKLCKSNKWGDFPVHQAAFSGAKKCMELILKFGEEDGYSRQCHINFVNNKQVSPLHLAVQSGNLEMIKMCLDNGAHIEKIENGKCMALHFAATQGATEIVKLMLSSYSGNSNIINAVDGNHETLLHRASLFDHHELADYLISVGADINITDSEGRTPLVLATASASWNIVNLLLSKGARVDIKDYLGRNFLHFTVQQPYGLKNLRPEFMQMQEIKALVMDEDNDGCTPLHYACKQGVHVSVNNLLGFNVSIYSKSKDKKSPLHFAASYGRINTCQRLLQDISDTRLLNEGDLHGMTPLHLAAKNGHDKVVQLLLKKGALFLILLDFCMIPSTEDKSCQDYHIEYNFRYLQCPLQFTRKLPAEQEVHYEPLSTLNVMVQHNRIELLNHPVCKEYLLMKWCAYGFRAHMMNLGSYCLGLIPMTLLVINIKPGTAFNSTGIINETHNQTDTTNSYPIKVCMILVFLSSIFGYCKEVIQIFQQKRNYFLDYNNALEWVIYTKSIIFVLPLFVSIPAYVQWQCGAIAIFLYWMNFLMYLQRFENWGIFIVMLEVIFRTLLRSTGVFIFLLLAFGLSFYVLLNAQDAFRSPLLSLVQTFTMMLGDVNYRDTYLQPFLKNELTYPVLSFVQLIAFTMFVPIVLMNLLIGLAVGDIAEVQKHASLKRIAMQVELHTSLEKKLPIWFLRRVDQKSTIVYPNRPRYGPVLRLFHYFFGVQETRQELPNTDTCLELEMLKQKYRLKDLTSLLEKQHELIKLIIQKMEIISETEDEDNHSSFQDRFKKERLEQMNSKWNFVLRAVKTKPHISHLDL
Chain of rat TRPA1 (Q6RI86 whole entry): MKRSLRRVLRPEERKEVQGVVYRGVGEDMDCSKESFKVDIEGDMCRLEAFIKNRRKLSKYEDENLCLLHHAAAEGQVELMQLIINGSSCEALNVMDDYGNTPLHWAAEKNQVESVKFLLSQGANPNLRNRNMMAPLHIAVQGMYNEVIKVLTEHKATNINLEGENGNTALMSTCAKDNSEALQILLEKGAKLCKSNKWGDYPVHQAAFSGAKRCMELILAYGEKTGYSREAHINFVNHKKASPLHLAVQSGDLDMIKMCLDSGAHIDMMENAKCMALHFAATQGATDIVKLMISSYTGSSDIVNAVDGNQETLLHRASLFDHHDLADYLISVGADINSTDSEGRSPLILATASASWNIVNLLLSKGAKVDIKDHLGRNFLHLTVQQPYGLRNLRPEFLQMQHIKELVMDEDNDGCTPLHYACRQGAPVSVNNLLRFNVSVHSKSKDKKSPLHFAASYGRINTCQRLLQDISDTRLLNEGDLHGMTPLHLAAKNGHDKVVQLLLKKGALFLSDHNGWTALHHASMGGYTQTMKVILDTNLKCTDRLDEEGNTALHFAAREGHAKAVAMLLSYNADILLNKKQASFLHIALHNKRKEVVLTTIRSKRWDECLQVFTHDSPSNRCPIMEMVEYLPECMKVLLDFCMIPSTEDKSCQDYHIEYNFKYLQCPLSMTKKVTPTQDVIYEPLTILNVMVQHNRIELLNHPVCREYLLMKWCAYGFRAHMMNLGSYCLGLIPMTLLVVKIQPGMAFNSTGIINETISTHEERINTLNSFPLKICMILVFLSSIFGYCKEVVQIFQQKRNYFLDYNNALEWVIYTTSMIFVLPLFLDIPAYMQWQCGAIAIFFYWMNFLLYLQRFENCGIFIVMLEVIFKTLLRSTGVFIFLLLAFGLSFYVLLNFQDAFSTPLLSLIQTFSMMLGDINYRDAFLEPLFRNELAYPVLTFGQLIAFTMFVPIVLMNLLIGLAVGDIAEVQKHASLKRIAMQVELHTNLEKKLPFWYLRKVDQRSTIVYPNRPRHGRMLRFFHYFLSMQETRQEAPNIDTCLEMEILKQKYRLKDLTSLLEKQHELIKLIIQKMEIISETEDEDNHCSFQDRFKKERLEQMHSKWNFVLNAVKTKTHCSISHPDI

In the case of C=CCN=C=S [AITC, allyl isothiocyanate], the “activation of chicken TRPA1” value (chicken TRPA1) is reported as “robust response”, the Hill slope (human TRPA1; concentration-response, human TRPA1) is reported as 1.4 and the “activation of human TRPA1” value (human TRPA1; species comparison) is reported as “robust response”. For the same compound, the “activation of rat TRPA1” value (rat TRPA1) was “robust response”, the “activation of guinea pig TRPA1” value (guinea pig TRPA1) was “robust response” and the “activation of dog TRPA1” value (dog TRPA1) was “robust response”.
